Assay results reported in article PMC8905529 (RSC Chemical Biology, 2022).
Where a SMILES comes first, the peptide text is derived from it. [ ]: non-standard residue; d: D form. Cha = N[C@@H](CC1CCCCC1)C(=O)O; hLeu = CC(C)CC[C@H](N)C(=O)O

Columns and labels:
[1] = target: T1, ComD1 receptor (Streptococcus pneumoniae serotype 2, UniProt A0A0H2ZM50); test: β-galactosidase activation reporter assay, D39pcomX::lacZ; type: cell-based
T1 sequence (A0A0H2ZM50 1-441): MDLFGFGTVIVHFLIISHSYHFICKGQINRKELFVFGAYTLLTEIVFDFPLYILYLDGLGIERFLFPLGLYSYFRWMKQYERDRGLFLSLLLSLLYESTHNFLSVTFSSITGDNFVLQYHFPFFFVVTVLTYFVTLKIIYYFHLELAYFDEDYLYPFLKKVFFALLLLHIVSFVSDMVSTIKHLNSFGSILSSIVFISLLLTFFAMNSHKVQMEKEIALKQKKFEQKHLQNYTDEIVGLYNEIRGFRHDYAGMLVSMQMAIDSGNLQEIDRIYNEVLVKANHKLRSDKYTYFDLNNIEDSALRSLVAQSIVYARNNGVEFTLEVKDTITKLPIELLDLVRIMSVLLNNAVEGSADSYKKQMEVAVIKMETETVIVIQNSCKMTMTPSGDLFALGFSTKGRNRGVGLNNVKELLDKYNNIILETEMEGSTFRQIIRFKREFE
Method in brief: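 D39pcomX::lacZ was grown on THY agar (5% horse serum, 4 μg mL−1 chloramphenicol), then in THY overnight, diluted 1:50 and grown to OD600 0.30–0.35. […] After 30 min at 37 °C, cells were lysed with Triton X-100 and given ONPG (0.4 mg mL−1, pH 7.0) for 3 h. Reads: OD420/550, Miller units; EC50 by nonlinear regression.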

[2] = test system: trypsin; test: Enzymatic; type: in vitro ADME; settings: trypsin in PBS, pH 7.4
Method in brief: (§1)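 Test peptide at 0.33 mM final in PBS (pH 7.4) with trypsin or chymotrypsin at 0.05 μg mL−1 final. Incubated at 37 °C with shaking (200 rpm) for 24 h. Fragments were identified by MALDI-TOF MS and ESI-TOF LC-MS.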

[3] = test system: chymotrypsin; test: Enzymatic; type: in vitro ADME; settings: chymotrypsin in PBS, pH 7.4
Method in brief: as §1

[4] = target: T1, ComD1 receptor; test: β-galactosidase competitive inhibition reporter assay, D39pcomX::lacZ; type: cell-based
Method in brief: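 Early-exponential D39pcomX::lacZ in THY (OD600 0.30–0.35) was incubated 30 min at 37 °C. Cells were then Triton X-100-lysed and given ONPG (0.4 mg mL−1) for 3 h at 37 °C, quenched with sodium carbonate, and read at OD420/550 for Miller units.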

SMILES: CSCC[C@H](NC(=O)[C@@H](N)CCC(=O)O)C(=O)N[C@@H](CCCNC(=N)N)C(=O)N[C@@H](CC(C)C)C(=O)N[C@@H](CO)C(=O)N[C@@H](CCCCN)C(=O)N[C@@H](CC1CCCCC1)C(=O)N[C@@H](Cc1ccccc1)C(=O)N[C@@H](CCCNC(=N)N)C(=O)N[C@@H](CC(=O)O)C(=O)N[C@@H](Cc1ccccc1)C(=O)N[C@@H](CC1CCCCC1)C(=O)N[C@@H](CC(C)C)C(=O)N[C@@H](CCC(N)=O)C(=O)N[C@@H](CCCNC(=N)N)C(=O)N[C@@H](CCCCN)C(=O)N[C@@H](CCCCN)C(=O)O [CSP1-F7Cha/I12Cha] (H-EMRLSK[Cha]FRDF[Cha]LQRKK-OH)
- EC50 [1]: < 0.001 µM
- half-life at 0.33 mM [2]: 3 h
- half-life at 0.33 mM [3]: 6 h

SMILES: CSCC[C@H](NC(=O)[C@H](C)N)C(=O)N[C@@H](CCCNC(=N)N)C(=O)N[C@@H](CC(C)C)C(=O)N[C@@H](CO)C(=O)N[C@@H](CCCCN)C(=O)N[C@@H](CC1CCCCC1)C(=O)N[C@@H](Cc1ccccc1)C(=O)N[C@@H](CCCNC(=N)N)C(=O)N[C@@H](CC(=O)O)C(=O)N[C@@H](Cc1ccccc1)C(=O)N[C@@H](CC1CCCCC1)C(=O)N[C@@H](CC(C)C)C(=O)N[C@@H](CCC(N)=O)C(=O)N[C@@H](CCCNC(=N)N)C(=O)N[C@@H](CCCCN)C(=O)N[C@@H](CCCCN)C(=O)O [CSP1-E1A/F7Cha/I12Cha] (H-AMRLSK[Cha]FRDF[Cha]LQRKK-OH)
- IC50 [4]: 0.072 µM

SMILES: CSCC[C@H](NC(=O)[C@H](C)N)C(=O)N[C@@H](CCCNC(=N)N)C(=O)N[C@@H](CC(C)C)C(=O)N[C@@H](CO)C(=O)N[C@@H](CCCCN)C(=O)N[C@@H](CC1CCCCC1)C(=O)N[C@@H](Cc1ccccc1)C(=O)N[C@@H](CCCNC(=N)N)C(=O)N[C@@H](CC(=O)O)C(=O)N[C@@H](Cc1ccccc1)C(=O)N[C@@H](CCC(C)C)C(=O)N[C@@H](CC(C)C)C(=O)N[C@@H](CCC(N)=O)C(=O)N[C@@H](CCCNC(=N)N)C(=O)N[C@@H](CCCCN)C(=O)N[C@@H](CCCCN)C(=O)O [CSP1-E1A/F7Cha/I12HLeu] (H-AMRLSK[Cha]FRDF[hLeu]LQRKK-OH)
- IC50 [4]: 0.057 µM

SMILES: CC[C@H](C)[C@H](NC(=O)[C@H](Cc1ccccc1)NC(=O)[C@H](CC(=O)O)NC(=O)[C@H](CCCNC(=N)N)NC(=O)[C@H](Cc1ccccc1)NC(=O)[C@H](Cc1ccccc1)NC(=O)[C@H](CCCCN)NC(=O)[C@H](CO)NC(=O)[C@H](CC(C)C)NC(=O)[C@H](CCCNC(=N)N)NC(=O)[C@H](CCSC)NC(=O)[C@@H](N)CCC(=O)O)C(=O)N[C@@H](CC(C)C)C(=O)N[C@@H](CCC(N)=O)C(=O)N[C@@H](CCCNC(=N)N)C(=O)N[C@@H](CCCCN)C(=O)N[C@@H](CCCCN)C(=O)O [CSP1, reference compound]
- half-life at 0.33 mM [2]: 0.5 h
- half-life at 0.33 mM [3]: 1 h

SMILES: CC[C@H](C)[C@H](NC(=O)[C@H](Cc1ccccc1)NC(=O)[C@H](CC(=O)O)NC(=O)[C@H](CCCNC(=N)N)NC(=O)[C@H](Cc1ccccc1)NC(=O)[C@H](CCC(C)C)NC(=O)[C@H](CCCCN)NC(=O)[C@H](CO)NC(=O)[C@H](CC(C)C)NC(=O)[C@H](CCCNC(=N)N)NC(=O)[C@H](CCSC)NC(=O)[C@H](C)N)C(=O)N[C@@H](CC(C)C)C(=O)N[C@@H](CCC(N)=O)C(=O)N[C@@H](CCCNC(=N)N)C(=O)N[C@@H](CCCCN)C(=O)N[C@@H](CCCCN)C(=O)O [CSP1-E1A/F7HLeu] (H-AMRLSK[hLeu]FRDFILQRKK-OH)
- IC50 [4]: 0.072 µM

SMILES: CC[C@H](C)[C@H](NC(=O)[C@H](Cc1ccccc1)NC(=O)[C@H](CC(=O)O)NC(=O)[C@H](CCCNC(=N)N)NC(=O)[C@H](Cc1ccccc1)NC(=O)[C@H](CC1CCCCC1)NC(=O)[C@H](CCCCN)NC(=O)[C@H](CO)NC(=O)[C@H](CC(C)C)NC(=O)[C@H](CCCNC(=N)N)NC(=O)[C@H](CCSC)NC(=O)[C@H](C)N)C(=O)N[C@@H](CC(C)C)C(=O)N[C@@H](CCC(N)=O)C(=O)N[C@@H](CCCNC(=N)N)C(=O)N[C@@H](CCCCN)C(=O)N[C@@H](CCCCN)C(=O)O [CSP1-E1A/F7Cha] (H-AMRLSK[Cha]FRDFILQRKK-OH)
- IC50 [4]: 0.036 µM
- half-life at 0.33 mM [2]: 4 h
- half-life at 0.33 mM [3]: 4 h
